Screening results as filed in PubChem.
697 NFkB inh – lowers PMA/ionomycin-induced NF-kB signal in 697 B cells. 697 B-cell NF-kB luciferase reporter, 16 h. AID 435022. inhibition, % at 4 µM. 330,000 tested, 0.33% active; in the data active = inhibition above about 35%
Jurkat NFkB inh – inhibitors of the PMA/ionomycin-induced NF-kB reporter in Jurkat cells; PMA/ionomycin-induced NF-kB luciferase reporter, luminescence; inhibition, % at 4 µM; 330,000 tested, 0.53% active; in the data active = inhibition above about 50%
MPTP block – permeability transition pore inhibition; 360,000 tested, 1.4% active; inhibition, % at 10 µM; AID 602449; isolated mouse mitochondria, Ca2+ swelling absorbance, 30 min;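 active = inhibition of 50% or more, scaled per plate between neutral and stimulator controls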;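 note: 0% = DMSO wells given calcium and 100% = 1 mM EGTA wells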
NR2E3 ag-1 – activates human photoreceptor nuclear receptor NR2E3; inhibition of corepressor binding, % at 4.78 µM; 320,000 tested, 0.12% active; GST-NR2E3/biotin-RetCOR TR-FRET, 1536-well; Q9Y5X4;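 active = percent inhibition above the cutoff of mean plus 3 SD of all tested compounds, set per screening campaign, cut at about 20% in these data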;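 note: 0% = DMSO wells and 100% = biotin wells as full block of FRET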
Target sequence (Q9Y5X4 whole entry, looked up): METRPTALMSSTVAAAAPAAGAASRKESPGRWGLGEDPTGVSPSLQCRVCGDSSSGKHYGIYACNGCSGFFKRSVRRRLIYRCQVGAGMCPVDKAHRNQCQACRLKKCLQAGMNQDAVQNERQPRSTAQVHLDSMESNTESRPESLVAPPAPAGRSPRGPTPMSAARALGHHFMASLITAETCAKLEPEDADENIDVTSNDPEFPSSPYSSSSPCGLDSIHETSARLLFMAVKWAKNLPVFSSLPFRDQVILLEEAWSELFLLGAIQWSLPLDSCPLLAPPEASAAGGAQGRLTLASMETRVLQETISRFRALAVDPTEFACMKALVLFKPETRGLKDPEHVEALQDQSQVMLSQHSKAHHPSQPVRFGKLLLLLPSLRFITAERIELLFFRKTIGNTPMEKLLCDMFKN
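System: GST-NR2E3 and biotin-RetCOR proteins; probe or stimulus: 7 nM biotin-RetCOR; doses: compound at 4.8 µM, single dose; schedule: Compound–protein incubation for 5 h at 4 °C; detection: time-resolved FRET; read-out: percent inhibition; controls: biotin wells as high control, 0.6% DMSO wells as low control; format: 1536-well plates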
NR2E3 ag-2 – activates human NR2E3 receptor; Q9Y5X4; CHO-S Gal4-NCOR/VP16-NR2E3 two-hybrid, luciferase; inhibition of corepressor binding, % at 3.98 µM; 360,000 tested, 0.35% active; AID 602229;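 active = inhibition above the mean of all tested compounds plus 3 SD, cut at about 70% in these data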;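 note: 0% = DMSO with NR2E3 transfected cells and 100% = cells lacking NR2E3 construct; higher means lower luciferase signal from less NR2E3 corepressor binding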
aDG glyco act – increases alpha dystroglycan glycosylation; Pro5-aDG cells, alpha-DG glycosylation AlphaScreen (IIH6); 0% Pro5, 100% B10-LARGE cell signal; activation, % at 10 µM; 360,000 tested, 0.22% active; AID 624168;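 active = activation of at least 8% versus controls, or a plate z-score of at least 8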;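 note: Pro5 are CHO cells carrying HIG-tagged alpha-DG that lacks glycosylation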
MPTP counter – Rhodamine 123 counter-screen of mitochondrial pore hits; 5,000 tested, 78% active; isolated mitochondria, membrane potential, Rhodamine 123 fluorescence; shares compounds with MPTP block; inhibition, % at 10 µM; in the data active = inhibition above about 22%;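 note: 0% = DMSO vehicle and 100% = positive control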
MPTP abs DR – dose response confirmation of mitochondrial permeability transition pore inhibitors. shares compounds with MPTP block. isolated mitochondria swelling, absorbance. IC50, µM. 780 tested, 58% active; in the data active = IC50 below about 20 µM
MPTP counter DR – counter-screen for mitochondrial permeability transition pore inhibitors, dose response | shares compounds with MPTP block | isolated mitochondria counterscreen, fluorescence read-out | IC50, µM | 780 tested, 49% active; in the data active = IC50 below about 80 µM
Active calls of the source: *; . = not tested or not shown. The list is not random: actives were taken first. Their share in the collection is about 2.4%.

SMILES | 697 NFkB inh | Jurkat NFkB inh | MPTP block | NR2E3 ag-1 | NR2E3 ag-2 | aDG glyco act | MPTP counter | others
CCOC(=O)C1CCN(C(=O)CC2(CC(=O)O)CCCC2)CC1 | 12.0 | 1.7 | 2.2 | -2.4 | -17.9 | 0.0 | .
Cc1cc(C(=O)NC2Cc3ccccc3C2)c(C)o1 | -78.1 | -65.2 | 0.3 | 2.4 | -18.0 | -0.1 | .
O=C1NC(=O)/C(=C/c2ccc(O)cc2)S1 | -54.7 | -24.3 | 0.0 | -2.3 | -57.2 | -0.4 | .
O=C(NCCc1cccc(Cl)c1)c1ccc(Cl)c([N+](=O)[O-])c1 | -25.2 | 13.0 | 81.4* | 0.9 | -11.3 | 0.5 | 93.5*
CCC(C)n1c(C)cc(=O)n1C(C)CC (stereo unspecified) | . | . | -1.4 | . | 10.9 | -0.3 | .
CN=Cc1sc2ccccc2c1O | -14.1 | -13.9 | -0.4 | -1.6 | -17.3 | -0.4 | .
Cc1oc(-c2cccc(Cl)c2)nc1CN1CCCC(C(=O)NC(C)c2ccc3c(c2)OCCO3)C1 (stereo unspecified) | 15.4 | -0.1 | 51.4* | -1.4 | 22.3 | 0.2 | 15.3 | MPTP abs DR=11.9*;MPTP counter DR=20.5*
O=[N+]([O-])c1ccc(O)c(C2=NNC(c3ccccc3F)C2)c1 (stereo unspecified) | -111.9 | -69.0 | 88.8* | 2.1 | -38.9 | -0.1 | 85.1*
O=C(NCCN1C(=O)S/C(=C\c2ccc(Cl)c(Cl)c2)C1=O)C1COc2ccccc2O1 (stereo unspecified) | 0.6 | -14.2 | 99.3* | -3.1 | -14.0 | 0.0 | 91.7*
CCOC(=O)COn1c(-c2cccc(Cl)c2)nc2ccc([N+](=O)[O-])cc21 | -86.2 | -90.3 | 56.7* | 3.2 | -92.5 | 0.7 | 81.3*
COc1ccc(CNn2cnnc2)c(O)c1 | -9.5 | 7.0 | -0.1 | 2.8 | -15.0 | -0.2 | .
COc1ccc(C2CC(O)(c3ccccc3)Oc3cc(OC)c(OC)c(OC)c32)cc1 (stereo unspecified) | 7.1 | 5.4 | 1.1 | 2.0 | 4.3 | 0.0 | .
CCN(CC)CCNc1ccc(CO)c2sc3ccccc3c(=O)c12 | -11.5 | -26.6 | 59.7* | 4.3 | -9.6 | 0.2 | -6.4
Cc1ccc(NS(=O)(=O)c2ccc(Cl)c(C(=O)Nc3ccccc3-c3nc4ccccc4[nH]3)c2)cc1C | 1.5 | 10.8 | 87.6* | 3.0 | -5.9 | 0.0 | 58.1*
CCOc1ccc(N(C)S(=O)(=O)c2ccc(C)c(C(=O)OCC(=O)c3c[nH]c4ccccc34)c2)cc1 | -28.9 | 0.4 | 50.9* | 0.8 | -5.6 | -0.1 | 29.8*
Cc1ccc(NC(=S)NNC(=S)NC2CCCCC2)cc1 | -10.7 | -26.7 | 8.8 | -0.7 | -27.1 | -0.1 | .
Cc1cccc(C)c1NC(=O)CN(C)C(=O)c1cccc(S(=O)(=O)N2CCN(c3ccc(F)cc3)CC2)c1 | -21.8 | 16.9 | 20.4 | -0.5 | 11.2 | 4.5 | .
CC1CCCC(C)N1C(=O)CSc1nnc(-c2ccco2)n1C (stereo unspecified) | 21.2 | -2.0 | -0.2 | 1.2 | 2.4 | -0.1 | .
Cc1ccc(-c2csc3nc(-c4ccncc4)[nH]c(=O)c23)cc1 | -49.0 | 21.1 | 98.1* | 0.6 | 12.0 | 0.8 | 18.6 | MPTP abs DR=3.04*;MPTP counter DR=<2.5*
Cc1cc[n+](CC[n+]2ccc(C)cc2)cc1 | 7.1 | -14.2 | -2.1 | 2.8 | -20.8 | 0.0 | .
CC1CCCC(C)N1CC(O)COCC1COc2ccccc2O1 (stereo unspecified) | -12.9 | -4.9 | -2.0 | 1.0 | -13.9 | -0.1 | .
O=C(Nc1ccc(F)cc1)Nc1nnc(-c2ccncc2)s1 | -53.2 | -4.8 | 90.7* | -3.9 | -9.9 | 0.0 | 89.0*
O=C(Nc1ccccc1)Nc1nnc(SCc2ccc(Cl)cc2)s1 | -8.1 | -6.2 | 85.5* | 2.1 | -8.9 | 0.5 | 33.5*
COc1cccc(/C=N/Nc2nnc3c(n2)[nH]c2ccccc23)c1OC | -25.8 | -24.5 | 1.1 | -1.4 | -49.7 | -0.2 | .
Cc1cc(C)c(S(=O)(=O)N2CCCOC2CNC(=O)C(=O)NCCc2c[nH]c3ccccc23)c(C)c1 (stereo unspecified) | -5.7 | 7.6 | 3.2 | -0.2 | 11.8 | 0.8 | .
S=C(Nc1ccc(Oc2ccccc2)cc1)NC1CCCCCC1 | . | . | 96.4* | -2.4 | -3.5 | 1.8 | 88.9*
CC(C)(C)c1ccc(NC(=O)N2CCN(c3ccc([N+](=O)[O-])cn3)CC2)cc1 | -35.7 | 35.2 | 66.9* | -0.3 | -3.9 | 0.5 | 54.3*
FC(F)(F)c1cccc(NC(=S)NCC2COc3ccccc3O2)c1 (stereo unspecified) | 7.3 | -2.6 | 80.8* | 3.9 | 5.7 | 0.0 | 80.8*
